The source of these data is publication PMC3053052 (Neuropeptides, 2010).

Test [1] relates to NPY receptors in seminiferous tubules. Nature of the test: In vitro NPY receptor autoradiography, ^125I-PYY binding to seminiferous tubules. Details: species or system rat. As to conditions: surrounding seminiferous tubules; 22.5 pM ^125I-PYY, 2,000 Ci/mmol. In outline: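 Serial sections of rat testis incubated with 125I-PYY (10,000 cpm/100 μl, 2,000 Ci/mmol, 22.5 pM). Competition run with subtype-selective ligands, including a Y5-selective PP analogue. Rat brain served as positive control. Slides were exposed to film, and signals were matched to adjacent sections stained with H&E, anti-Factor VIII (vessels) or anti-STAR (Leydig cells). Densities were quantified by computer-assisted imaging.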

The next test has as its system T response to hCG. Nature of the test: Plasma testosterone response to hCG after intratesticular. Format: in vivo, rat. In a few lines:
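Jugular-cannulated adult male rats, freely moving. Test peptide 5 μg/kg itt or vehicle under isoflurane, 1 h before hCG 1 IU/kg iv. One series pretreated with GnRH antagonist […] iv 2 h before hCG. Blood drawn before and 15, 30, 60, 90 min after hCG. Plasma T measured by commercial kit (sensitivity 0.2 ng/mL), cumulative T summed. N = 5–7; mean ± SEM; ANOVA/repeated measures.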

The test system of test [2] is steroidogenic acute regulatory (STAR) protein. Nature of the test: Leydig cell STAR protein level after itt NPY. Format: in vivo, rat. The note with it: Leydig cells, Western blot. In outline:
(§1)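 Decapitation 1 h later. Leydig cells were isolated by collagenase dispersion and Percoll gradient, then lysed in RIPA. 25 μg protein per lane was probed with anti-STAR (1:1,500; 30-kDa form) or anti-TSPO (1:1,000). ECL signal was normalised to β-actin, as % of control.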

Test [3] deals with translocator protein (TSPO). Nature of the test: Leydig cell TSPO level after itt NPY. Type of test: in vivo, rat. As to conditions: Leydig cells, Western blot. In outline: as §1
The next test relates to testes. As to conditions: ref Collin et al., 1998; cited from earlier work.
The test system of another test is plasma LH. The note with it: ref Pierroz et al., 1999; cited from earlier work.
Another test concerns explanted GnRH neurons. The note with it: ref Klenke et al., 2010; cited from earlier work.
In another test the test system is STAR and TSPO. The note with it: systemic alcohol administration; ref Herman et al., 2006; cited from earlier work.
Test [4] deals with T1, vascular NPY receptors (mainly Y1 subtype), rat testis (Rattus norvegicus, UniProt P21555).
T1 sequence (P21555 1-382): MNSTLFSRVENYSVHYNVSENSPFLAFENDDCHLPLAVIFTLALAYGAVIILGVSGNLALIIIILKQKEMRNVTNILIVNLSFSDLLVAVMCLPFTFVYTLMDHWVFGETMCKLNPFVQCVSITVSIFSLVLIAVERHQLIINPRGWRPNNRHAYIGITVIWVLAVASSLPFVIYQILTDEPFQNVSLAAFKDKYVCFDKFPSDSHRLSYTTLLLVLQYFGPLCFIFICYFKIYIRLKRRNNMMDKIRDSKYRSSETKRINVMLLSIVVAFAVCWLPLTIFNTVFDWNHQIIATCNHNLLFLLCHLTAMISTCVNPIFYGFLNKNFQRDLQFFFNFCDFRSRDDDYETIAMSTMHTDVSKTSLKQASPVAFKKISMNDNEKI
Nature of the test: Competition binding. The note with it: 25 nM cold PYY; ^125I-PYY 10,000 cpm/100 μl (22.5 pM); rat testis sections.

Consider “^125I-PYY: ^125I-PYY (2,000 Ci/mmol; Anawa, Wangen, Switzerland)”, for which the “^125I-PYY binding (in words)” value in test [1] is “no binding to surrounding seminiferous tubules”.
Take neuropeptide Y [NPY]: in the test with T response to hCG (NPY 5 μg/kg itt 1 h before hCG 1.0 U/kg iv, at all times studied (15, 30, 60, 90 min), P<0.01 vs vehicle, N = 5-7/point (Fig. 1)), the “T response to hCG” value is “markedly (P<0.01) blunted the T response to hCG at all times studied”. Also, the “basal plasma T levels” value with T response to hCG (NPY 5 μg/kg itt, 1 h, vs vehicle, P<0.01, N = 5-7/point (Fig. 1)) is reported as “significantly (P<0.01) decreased basal plasma T levels”. In the test on T response to hCG (vehicle pre-treatment, NPY 5 μg/kg itt, hCG 1 U/kg iv, cumulative T 15, 30, 60 and 90 min after hCG, mean ± SEM, N = 5-7, P<0.01 vs itt vehicle (22.20 ± 3.25)), the “cumulative plasma T after hCG” value was 10.60 ± 0.98R ^a ng T/ ml. In addition, in test [2], the “changes in STAR levels (in words)” value is “inconsistent and did not reach statistical significance”. Also, in test [3], the “changes in TSPO levels (in words)” value was “inconsistent and did not reach statistical significance”. For the same molecule, in the test with testes, the “vasoconstriction in the testes” value is reported as “reported to cause vasoconstriction in the testes”. Moreover, the “plasma LH levels” value in the test on plasma LH is listed as “lower plasma LH levels”. Moreover, the “neuronal activity of explanted GnRH neurons” value in the test with explanted GnRH neurons was “inhibits the neuronal activity of explanted GnRH neurons”.
As for `CCO` [alcohol], in the test on STAR and TSPO, the “STAR and TSPO concentrations” value was “significantly decreased STAR and TSPO concentrations”.
Turning to “PYY: cold PYY used to assess non-specific binding”, the “displacement of ^125I-PYY binding to testicular blood vessels at 25 nM” value in [4] is “Complete displacement”.
